From ChEMBL document CHEMBL4513216, “Probing the Open Global Health Chemical Diversity Library for Multistage-Active Starting Points for Next-Generation Antimalarials” (ACS Infect Dis, 2020)

Test: Toxicity liver stage against HepG2, at 10uM
Type: cell-based
Set-up: test concentration 10 uM, cell line HepG2-A16-CD81EGFP
Conditions: human, HepG2-A16-CD81EGFP cells; read-out: INHIBITION
Outline: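 Uninfected HepG2-A16-CD81EGFP cells, 3 × 10^3 per well, 1536-well, plated on prespotted compound at 10 μM final, parasite-free screening media added to match infected plates; puromycin 10 μM positive, DMSO 0.5% negative; run in parallel with 48 h PbLuc assay at 37 °C, 5% CO2; viability by CellTiter-Glo luminescence, normalized to controls.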

Compound	cytotoxicity at 10 µM [%]
Cc1cc(NC(=O)NCC2CCN(C(C)C)C2)no1 (configuration not stated)	-15.3
COc1ccc(CN2C[C@@H](F)[C@@H](OCc3nc4cnccc4[nH]3)C2)cn1	2.08
O[C@@H]1C[C@@H](c2nc(-c3ccccc3)no2)N(Cc2ccncc2)C1	2.77
COc1ccc(C(=O)Nc2cccc(C(N)=O)c2)c(OC)n1	-9.2
CSc1ncccc1C(=O)NCc1ccc(N(C)C)cc1	4.74
CC(=O)N1N=C(c2cccs2)OC1C(=O)Nc1ccc(C)cc1 (configuration not stated)	-4.14
C=C(C)COc1ccc(C(CC(=O)OC)c2oc(C)cc(=O)c2O)cc1 (configuration not stated)	-9.24
CC1CCN(c2ccc(=O)n(CC(=O)NCCc3ccccc3)n2)CC1	0.277
O=C(NCC1(CO)CC1)c1ccccc1Br	-0.734
Cc1noc(C)c1CN1C[C@@H]2OCCN(Cc3cnn(C)c3)[C@@H]2C1	-139
O=C(NCC1CC1)c1cc2c(s1)CCN2C(=O)c1cccnc1	8.07
Cc1cnc(C(=O)N2CCC3(CC2)CC(c2ccccc2)C(=O)N3)cn1 (configuration not stated)	4.9
O=C(c1ccnnc1)N1CCC2(CCN(c3ccsc3)C2=O)C1 (configuration not stated)	-139
Cn1nc(C#N)c2c1CN(C(=O)c1ccnnc1)CCC2	-147
CC(C)n1[nH]c(=O)c2c1NC(=O)CC2C1CCCCC1 (configuration not stated)	-12.9
CC(Cn1cc(Br)cn1)C(=O)Nc1ccncc1 (configuration not stated)	-2.82
Cc1cccc(N2CCCN=C2NC(=O)c2cccc(Cl)c2)c1	6.39
Cc1nnsc1C(=O)NCCNS(=O)(=O)c1cccs1	4.29
O=C1CNc2ncnc(NCc3cccs3)c2N1	2.99
O=C(CCn1nc(C(F)(F)F)c(Br)c1C1CC1)NN1CCOCC1	8.85
CCN(CC)S(=O)(=O)N1CCCC1c1nnc2n1CCN(C)CC2 (configuration not stated)	0.45
O=C(O)[C@@H]1OCC(=O)N(Cc2cccc(Cl)c2)[C@@H]1c1ccccc1	3.94
O=C(NCC1(O)COCCN(Cc2cccc(O)c2)C1)c1cnccn1 (configuration not stated)	-6.49

Compound	cytotoxicity at 10 µM [%]
CC(=O)N1CCC(C(=O)Nc2nnc(C(F)(F)F)[nH]2)CC1	-3.37
Cc1n[nH]c(-c2ccc(NC(=O)C(C)(C)N3CCN(C)CC3)cc2)n1	-0.876
Cc1cc(OC(F)F)c(C(=O)NCC(O)c2cccc(F)c2)s1 (configuration not stated)	-4.3
Cc1ccc(S(=O)(=O)Cc2nnc(C)n2C)cc1	-2.92
O=C(Nc1cccnc1)C1=Cc2ccccc2OC1	4.19
O=C(NCc1cc(-c2ccccc2)no1)NC1CCCCNC1=O (configuration not stated)	-145
CC(C)c1noc(OCC(=O)N2CCCCC2C)n1 (configuration not stated)	1.45
CCc1cnc(CNC(=O)NCCCO)s1	-5.42
CN1CCc2ccc(NCc3cscn3)cc2C1=O	-2.43
CCc1ccsc1C(=O)NC(Cc1ccccc1)C(N)=O (configuration not stated)	9.01
CC(O)(CNc1ccc(Cl)c(C#N)n1)c1ccccc1 (configuration not stated)	-9.06
Cc1c(C(=O)NC2CCCOc3cc(Cl)ccc32)cnn1C (configuration not stated)	-0.572
Cc1cnn(C2CN(CCOc3ccc(C#N)cc3)C2)c1	1.77
Cc1nc(NC(=O)C(C)N(C)Cc2cccc(C#N)c2)sc1C (configuration not stated)	-0.506
Cc1c(C(=O)N2CC(C)(C)C2(C)C)nnn1-c1cccc2cnccc12	9.68
O=C(CCNc1ncccn1)NCc1ccc(Br)s1	6.72
CC(C)Oc1ccc(C(=O)Cn2cnnc2[S+](C)[O-])cc1 (configuration not stated)	-4.68
COc1ccc(C(=O)O)c(OCC(=O)NC(C)c2ccccc2)c1 (configuration not stated)	1.97
O=C(CCNC(=O)N1CCC(c2ccccc2)C1)N1CCCCC1 (configuration not stated)	-3.41
CS(=O)(=O)NCCC1CCCCN1C(=O)NCCc1ccccn1 (configuration not stated)	-4.24
CS(=O)(=O)N1CCc2c(cccc2NC(=O)NC2CCCC2)C1	-6.78
COc1cccc(OCC(=O)Nc2cc(C)cnc2OC)c1	-11.4
O=C(COC1CCCC1)NCCCn1nc2ccccn2c1=O	5.78

Compound	cytotoxicity at 10 µM [%]
Cc1nc(C2CCCN2CC(=O)Nc2c(C)nn(C)c2C)no1 (configuration not stated)	-3.08
CC(=O)Nc1cccc(CNC(=O)N(C)Cc2ccccc2)c1	-2.11
CC(C)Oc1ccccc1C(=O)NCCc1nncn1C	-7.71
COc1cccc(NC(=O)N(CCO)C2CCc3ccccc32)c1 (configuration not stated)	-1.08
CC(C)c1nc2c(n1C)CCN(CCCc1nc3ccccc3o1)C2	2.07
CN(Cc1ccc(Br)s1)Cn1nc(-c2ccc(F)cc2)oc1=O	1.64
CNC(=O)C(NC(=O)c1ccn(C)c(=O)c1)c1ccccc1 (configuration not stated)	4.73
CC(C)c1cccc(-n2cc(O)c(C(=O)NCCC(=O)N(C)C)n2)c1	-2.53
Cc1cc(CNC(=O)CC2CN(C(=O)OC(C)(C)C)C2)ccc1F	4.21
Cn1cnnc1CNC(=O)C1CCCN(Cc2ccccc2)C1 (configuration not stated)	3.57
CCC(CNS(=O)(=O)c1c[nH]cn1)Oc1ccccc1F (configuration not stated)	7.22
O=C1C(n2nnc(-c3cccs3)n2)CCN1CC(F)(F)F (configuration not stated)	-0.0198
COC(=O)C1CCCCN1Cc1cccc(C(=O)NCc2ccco2)c1 (configuration not stated)	-12.5
CCc1nsc(N2CCn3c(nnc3C(F)(F)F)C2)n1	-0.657
Cc1cc(C)c(CNc2ncnc3ccsc23)c(=O)[nH]1	15.9
Cc1c(CNC(=O)Nc2cccc3c2CCN3C)cnn1C	-1.02
CCOCCN1CCN(CCCc2nnnn2-c2ccccc2)CC1	6.45
CC(C)c1nsc(N2CCc3sccc3C2)n1	20.9
CS(=O)(=O)NCCC(=O)NC1CCc2nccn2C1 (configuration not stated)	9.46
CCn1cc(NC(=O)NC2CCCc3c2cnn3CCO)cn1 (configuration not stated)	5.04
COc1cc(C)c(C(C)NC(=O)Nc2nnc(C)s2)cc1OC (configuration not stated)	1.03
Cc1nnc(C(C)NCC2(c3c(F)cccc3F)CCCC2)o1 (configuration not stated)	0.511
O=C1NCCCCC1Sc1nnc(-c2cccnc2)n1C1CC1 (configuration not stated)	-3.86

Compound	cytotoxicity at 10 µM [%]
CCN(CC)C(=O)c1ccc(NC(=O)CNc2ccc(F)cc2Cl)cc1	-5.31
CO[C@H]1CN(C(=O)c2ccnnc2)[C@@H]2COC[C@H]12	2.83
Cc1cccc(C2CCCN(C(=O)CN3CCCC3=O)C2)c1 (configuration not stated)	-0.942
OC1(CN2CCc3nnc(Cc4cccnc4)n3CC2)CCCNC1 (configuration not stated)	21.7
Cn1cc(C(=O)N2CCCC(c3ncc[nH]3)C2)cn1 (configuration not stated)	1.95
Cc1nnsc1CNC(=O)c1ccc2c(c1)nc(N1CCOCC1)n2C	-13.8
Cc1cc(C(=O)NCc2cccnc2N2CCc3ccccc3C2)[nH]n1	14.4
COCc1noc(-c2ccc(N(C)Cc3ncccc3C)nc2)n1	-0.0612
Cc1ccc(C(=O)N2CCC3(CCC(=O)N(C(C)C)C3)CC2)c(O)c1	17.5
CCC[C@H]1CN(CCS(C)(=O)=O)C[C@@H]1NC(=O)c1cccnn1	3.25
Cn1c(N2CCOCC2)nc2cc(C(=O)N3CCCOCC3)ccc21	-1.29
O=C(CN1CCCCCC1)NCCSc1cnn[nH]1	-7.15
Cc1ccc(F)c(OC2(C(=O)O)CCN(C(=O)c3ccco3)CC2)c1	5.99
CN(C)CC1(O)CCCN(c2nc(-c3ccccc3)no2)CC1 (configuration not stated)	-4.6
c1coc(-c2nc(CNC3CCCNC3)no2)c1 (configuration not stated)	-25.2
Cc1cc(=O)[nH]c(SC(C)C(=O)N2CCC(NS(C)(=O)=O)CC2)n1 (configuration not stated)	-10.4
c1ccc(-c2nc3c(c(NCCc4c[nH]cn4)n2)CCNC3)cc1	-123
CC(=O)NCc1ccc(C(=O)N2CCCC2c2cnn(C)c2)s1 (configuration not stated)	-13.6
N#Cc1ccsc1NC(=O)CCN1CCn2c(nnc2C2CC2)C1	-5.65
c1cnc(-c2nc(CNC3CCc4ncnn4C3)cs2)nc1 (configuration not stated)	-5.66
CCCc1n[nH]c(C2CN(Cc3nnc(C4CCC4)o3)CCO2)n1 (configuration not stated)	-2.42
CC(NC(=O)NCCCc1n[nH]c(N)c1C#N)c1ccc(F)cc1 (configuration not stated)	-13.7
CCc1noc(C(C)N2CCN(C(=O)CN3CCOCC3)CC2)n1 (configuration not stated)	-9.17

Compound	cytotoxicity at 10 µM [%]
Cc1nnc(CN(C)C2CCN(Cc3nc4ccccc4n3C)C2)o1 (configuration not stated)	-10.1
Cc1cc(NC(=O)CN2CCCC2c2noc(C)n2)n(C)n1 (configuration not stated)	-2.3
NC(=O)C1CCCN(c2ccc(CNC(=O)c3cc[nH]n3)cc2)C1 (configuration not stated)	-3.9
COc1ccc(C)cc1C(C)NC(=O)Cn1ccc(=O)n(C)c1=O (configuration not stated)	-1.59
CS(=O)(=O)NC1CCCN(C(=O)NCc2ccoc2)C1 (configuration not stated)	-14.9
CC(C)n1nc2c(cc1=O)CN(Cc1nnc(C3CC3)o1)CC2	-18.8
NC(=O)c1ccc(OCC(=O)N2CCCC(n3cccn3)C2)cc1 (configuration not stated)	1.3
CC(C)N1CCC2(CCNCC2)C1=O	-2.98
c1cncc(N2CCCC3(CCN(CCN4CCCC4)CC3)C2)c1	-2.95
COCC1CC2(CCN(C(=O)c3cncc(C)c3)CC2)CO1 (configuration not stated)	-155
Cc1cccc(CN2C[C@@H]3COC[C@H](NS(C)(=O)=O)[C@@H]3C2)n1	-2.6
Cc1cccc(N2CCc3ncc(CNc4ccccn4)n3CC2)n1	2.19
Cc1ccc(C(=O)N2CCO[C@H]3[C@H](OCCN(C)C)CC[C@@H]32)o1	-145
Cc1ccc(CN2CC(C(=O)Nc3ccccc3)C3(CCOCC3)C2)o1 (configuration not stated)	0.927
Cn1ccnc1CN1CC[C@H]2CO[C@H](CNc3ncccn3)[C@H]2C1	-5.81
CCCNC(c1cccnc1)c1ccc(F)c(C)c1 (configuration not stated)	0.821
CCN1CCC2(CC1)CC(NC(=O)NC)c1cc(C)ccc12 (configuration not stated)	-6.01
Cn1cc(N2CC3(CCN(CC4CCOCC4)CC3)OCC2=O)cn1	-9.29
CC(C)=CCN1C[C@@H]2CC[C@H]1CN(C(=O)Cc1c(C)[nH]c(C)nc1=O)C2	2.48
CNc1nc2cn(C3CCCC3)c(=O)c-2c[nH]1	7.17
